The source made the active and inactive calls. The calls are words filed in the database; no cut-off is given here.
What was measured:
Influenza A virus [1] = experiment: Antiviral activity against Influenza A virus (A/Ned/378/05(H1N1)) infected in dog MDCK cells assessed as reduction in virus-induced cytopathogenicity incubated for 7 days by microscopic analysis; type: functional, organism-based
Influenza A virus H3N2 [2] = experiment: Antiviral activity against Influenza A virus (A/HK/7/87(H3N2)) infected in dog MDCK cells assessed as reduction in virus-induced cytopathogenicity incubated for 7 days by microscopic analysis; type: functional, organism-based; details: A/Hong Kong/7/1987(H3N2); for EC50: 168 h
Influenza B virus [3] = experiment: Antiviral activity against Influenza B virus (B/Ned/537/05) infected in dog MDCK cells assessed as reduction in virus-induced cytopathogenicity incubated for 7 days by microscopic analysis; type: functional, organism-based; details: for EC50: 168 h
Influenza A virus [4] = experiment: Antiviral activity against Influenza A virus (A/Ned/378/05(H1N1)) infected in dog MDCK cells assessed as reduction in virus-induced cytopathogenicity incubated for 7 days by MTS assay; type: functional, organism-based
Influenza A virus H3N2 [5] = experiment: Antiviral activity against Influenza A virus (A/HK/7/87(H3N2)) infected in dog MDCK cells assessed as reduction in virus-induced cytopathogenicity incubated for 7 days by MTS assay; type: functional, organism-based; details: A/Hong Kong/7/1987(H3N2); for EC50: 168 h
Influenza B virus [6] = experiment: Antiviral activity against Influenza B virus (B/Ned/537/05) infected in dog MDCK cells assessed as reduction in virus-induced cytopathogenicity incubated for 7 days by MTS assay; type: functional, organism-based; details: for EC50: 168 h
[7] = Cytotoxicity against dog MDCK cells assessed as minimum cytotoxic concentration by observing alteration in cell morphology incubated for 3 days by microscopic analysis; type: cell-based, Canis lupus familiaris
MDCK = experiment: Cytotoxicity against dog MDCK cells assessed as reduction in cell viability incubated for 3 days by coulter counter method; type: cell-based, Canis lupus familiaris; details: mdck, 72 h
A549 = experiment: Antiproliferative activity against human A549 cells assessed as reduction in cell viability incubated for 72 hrs by MTT assay; type: functional, cell-based; details: A549, 72 h
In short: (§1)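 Cells (ATCC) grown in DMEM with 10 FBS, penicillin/streptomycin, 2 mM glutamine, 37 °C, 5 CO2. 5000 cells/well seeded; after 24 h, freshly prepared dilutions at five concentrations (0.01–100 μM) added for 72 h. MTT read-out; absorbance converted to percentage growth by NIH formulas. Two experiments in quadruplicate; IC50 by linear regression.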

CFPAC-1 = experiment: Antiproliferative activity against human CFPAC-1 cells assessed as reduction in cell viability incubated for 72 hrs by MTT assay; type: functional, cell-based; in short: as §1
HCT-116 = experiment: Antiproliferative activity against human HCT116cells assessed as reduction in cell viability incubated for 72 hrs by MTT assay; type: functional, cell-based; details: HCT-116, 72 h; in short: as §1
HeLa = experiment: Antiproliferative activity against human HeLa cells assessed as reduction in cell viability incubated for 72 hrs by MTT assay; type: functional, cell-based; in short: as §1
HepG2 = experiment: Antiproliferative activity against human HepG2 cells assessed as reduction in cell viability incubated for 72 hrs by MTT assay; type: functional, cell-based; details: HepG2, 72 h; in short: as §1
MCF7 = experiment: Antiproliferative activity against human MCF7 cells assessed as reduction in cell viability incubated for 72 hrs by MTT assay; type: functional, cell-based; details: MCF7, 72 h; in short: as §1
SW-620 = experiment: Antiproliferative activity against human SW620 cells assessed as reduction in cell viability incubated for 72 hrs by MTT assay; type: functional, cell-based; details: SW-620, 72 h; in short: as §1
HFF = experiment: Cytotoxicity against human HFF cells assessed as reduction in cell viability incubated for 72 hrs by MTT assay; type: cell-based; in short: as §1
Cytomegalovirus [8] = experiment: Antiviral activity against Cytomegalovirus AD169 infected in human HELF cells assessed as reduction in virus-induced cytopathogenicity incubated for 7 days by Giemsa staining based microscopic analysis; type: functional, organism-based; details: Human betaherpesvirus 5, AD169, HELF, 168 h
In short: (§2)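 Confluent HEL fibroblasts infected with CMV (Davis or AD-169) at 100 PFU/well for 2 h. Residual virus removed, then medium with graded compound concentrations added (duplicate). Incubated 7 days at 37 °C. Cytopathogenicity scored microscopically after ethanol fixation and Giemsa staining. EC50 read from plots of % cytopathogenicity versus concentration.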

Cytomegalovirus [9] = experiment: Antiviral activity against Cytomegalovirus Davis infected in human HELF cells assessed as reduction in virus-induced cytopathogenicity incubated for 7 days by Giemsa staining based microscopic analysis; type: functional, organism-based; details: Human betaherpesvirus 5, Davis, 168 h; in short: as §2
Human alphaherpesvirus 3 [10] = experiment: Antiviral activity against thymidine kinase deficient Varicella zoster virus infected in human HELF cells assessed as reduction in virus-induced cytopathogenicity incubated for 7 days by Giemsa staining based microscopic analysis; type: functional, organism-based; details: Human alphaherpesvirus 3, HELF, 168 h
Human alphaherpesvirus 3 [11] = experiment: Antiviral activity against thymidine kinase positive Varicella zoster virus infected in human HELF cells assessed as reduction in virus-induced cytopathogenicity incubated for 7 days by Giemsa staining based microscopic analysis; type: functional, organism-based; details: Human alphaherpesvirus 3, HELF, 168 h
[12] = Cytotoxicity against human HELF cells assessed as minimum cytotoxic concentration by observing alteration in cell morphology incubated for 3 days by microscopic analysis; type: cell-based; details: HELF cells
In short: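 Read-out is the minimum cytotoxic concentration (MCC): the lowest compound concentration giving a microscopically detectable change in cell morphology. Measured on confluent human embryonic lung (HEL) fibroblast cultures exposed to a range of compound concentrations.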

[13] = Cytotoxicity against human HELF cells assessed as reduction in cell viability incubated for 3 days by coulter counter method; type: cell-based; details: 72 h
In short: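 HEL cells seeded at 5 x 10^3/well and allowed to proliferate 24 h, then exposed to graded compound concentrations for 3 days at 37 °C. Cell number counted with a Coulter counter.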

Human alphaherpesvirus 1 [14] = experiment: Antiviral activity against Herpes simplex virus 1 KOS infected in human HELF cells assessed as reduction in virus-induced cytopathogenicity incubated for 7 days by microscopic analysis; type: functional, organism-based; details: strain KOS
Human alphaherpesvirus 2 = experiment: Antiviral activity against Herpes simplex virus 2 G infected in human HELF cells assessed as reduction in virus-induced cytopathogenicity incubated for 7 days by microscopic analysis; type: functional, organism-based
Human alphaherpesvirus 1 [15] = experiment: Antiviral activity against Herpes simplex virus 1 TK-KOS-ACV infected in human HELF cells assessed as reduction in virus-induced cytopathogenicity incubated for 7 days by microscopic analysis; type: functional, organism-based
Human adenovirus 2 = experiment: Antiviral activity against Human adenovirus 2 infected in human HELF cells assessed as reduction in virus-induced cytopathogenicity incubated for 7 days by microscopic analysis; type: functional, organism-based
Human coronavirus 229E = experiment: Antiviral activity against Human coronavirus 229E infected in human HELF cells assessed as reduction in virus-induced cytopathogenicity incubated for 7 days by microscopic analysis; type: functional, organism-based
Coxsackievirus B4 = experiment: Antiviral activity against Human coxsackievirus B4 infected in vero cells assessed as reduction in virus-induced cytopathogenicity incubated for 7 days by microscopic analysis; type: functional, organism-based
Reovirus sp. = experiment: Antiviral activity against Reovirus infected in vero cells assessed as reduction in virus-induced cytopathogenicity incubated for 7 days by microscopic analysis; type: functional, organism-based
Sindbis virus = experiment: Antiviral activity against Sindbis virus infected in vero cells assessed as reduction in virus-induced cytopathogenicity incubated for 7 days by microscopic analysis; type: functional, organism-based

## NC12CC3CC(CC(C3)C1)C2 [AMANTADINE]
Influenza A virus [1]; Influenza A virus, A/Ned/378/05(H1N1), MDCK, 168 h
  EC50: 20 µM
Influenza A virus H3N2 [2]
  EC50: 0.2 µM
Influenza B virus [3]
  EC50: > 100 µM
Influenza A virus [4]
  EC50: 22.6 µM
Influenza A virus H3N2 [5]
  EC50: 0.03 µM
Influenza B virus [6]
  EC50: > 100 µM
[7]
  MCC at 72 h: > 100 µM
MDCK
  CC50: > 100 µM

## CC(=O)N[C@H]1[C@H]([C@H](O)[C@H](O)CO)OC(C(=O)O)=C[C@@H]1N=C(N)N [ZANAMIVIR]
Influenza A virus H3N2 [2]
  EC50: 0.4 µM
Influenza B virus [3]
  EC50: 0.4 µM
Influenza A virus H3N2 [5]
  EC50: 0.01 µM
Influenza B virus [6]
  EC50: 0.4 µM
[7]
  MCC at 72 h: > 100 µM
MDCK
  CC50: ≥ 100 µM

## O=C1O/C(=C\Cn2cc(-c3ccc(Br)cc3)nn2)C(OCc2ccccc2)=C1OCc1ccccc1
A549
  IC50: > 100 µM
CFPAC-1; Homo sapiens, CFPAC-1, 72 h, read-out: IC50
  IC50: > 100 µM
HCT-116
  IC50: > 100 µM
HeLa
  IC50: 24.3 µM
HepG2
  IC50: > 100 µM
MCF7
  IC50: > 100 µM
SW-620
  IC50: > 100 µM
HFF
  IC50: > 100 µM
Cytomegalovirus [8]
  EC50: > 100 µM
Cytomegalovirus [9]
  EC50: 8.94 µM
Human alphaherpesvirus 3 [10]
  EC50: > 100 µM
Human alphaherpesvirus 3 [11]
  EC50: 44.7 µM
[12]
  MCC at 72 h: > 100 µM
[13]
  CC50: > 100 µM
Influenza A virus [1]
  Activity: inactive
Influenza A virus H3N2 [2]
  Activity: inactive
Influenza B virus [3]
  Activity: inactive
Influenza A virus [4]
  Activity: inactive
Influenza A virus H3N2 [5]
  Activity: inactive
Influenza B virus [6]
  Activity: inactive
Human alphaherpesvirus 1 [14]
  Activity: inactive
Human alphaherpesvirus 2
  Activity: inactive
Human alphaherpesvirus 1 [15]
  Activity: inactive
Human adenovirus 2
  Activity: inactive
Human coronavirus 229E
  Activity: inactive
Coxsackievirus B4
  Activity: inactive
Reovirus sp.
  Activity: inactive
Sindbis virus
  Activity: inactive

## O=C1O/C(=C\Cn2cc(-c3cc(F)cc(F)c3)nn2)C(OCc2ccccc2)=C1OCc1ccccc1
A549
  IC50: > 100 µM
CFPAC-1; cfpac-1
  IC50: Not Active
HCT-116
  IC50: > 100 µM
HeLa
  IC50: 17.7 µM
HepG2
  IC50: > 100 µM
MCF7
  IC50: > 100 µM
SW-620
  IC50: > 100 µM
HFF
  IC50: > 100 µM
Cytomegalovirus [8]
  EC50: 9.36 µM
Cytomegalovirus [9]
  EC50: 8.94 µM
Human alphaherpesvirus 3 [10]
  EC50: > 100 µM
Human alphaherpesvirus 3 [11]
  EC50: 14.6 µM
[12]
  MCC at 72 h: 100 µM
[13]
  CC50: > 100 µM
Influenza A virus [1]
  Activity: inactive
Influenza A virus H3N2 [2]
  Activity: inactive
Influenza B virus [3]
  Activity: inactive
Influenza A virus [4]
  Activity: inactive
Influenza A virus H3N2 [5]
  Activity: inactive
Influenza B virus [6]
  Activity: inactive
Human alphaherpesvirus 1 [14]
  Activity: inactive
Human alphaherpesvirus 2
  Activity: inactive
Human alphaherpesvirus 1 [15]
  Activity: inactive
Human adenovirus 2
  Activity: inactive
Human coronavirus 229E
  Activity: inactive
Coxsackievirus B4
  Activity: inactive
Reovirus sp.
  Activity: inactive
Sindbis virus
  Activity: inactive

— ChEMBL document CHEMBL4406859, “Antitumor and antiviral activities of 4-substituted 1,2,3-triazolyl-2,3-dibenzyl-L-ascorbic acid derivatives” (Eur J Med Chem, 2019)
